Measured values pooled from the literature.
ABL1 non-phosphorylated: Tyrosine-protein kinase ABL1, non-phosphorylated (ABL1, Homo sapiens, UniProt P00519)
ABL1 phosphorylated: Tyrosine-protein kinase ABL1, phosphorylated (ABL1, Homo sapiens, UniProt P00519)
ABL1 F317I non-phosphorylated: Tyrosine-protein kinase ABL1, non-phosphorylated (ABL1, Homo sapiens, UniProt P00519, F317I)
ABL1 T315I phosphorylated: Tyrosine-protein kinase ABL1, phosphorylated (ABL1, Homo sapiens, UniProt P00519, T315I)
ABL1 F317I phosphorylated: Tyrosine-protein kinase ABL1, phosphorylated (ABL1, Homo sapiens, UniProt P00519, F317I)
ABL1 Y253F phosphorylated: Tyrosine-protein kinase ABL1, phosphorylated (ABL1, Homo sapiens, UniProt P00519, Y253F)
ABL1 M351T phosphorylated: Tyrosine-protein kinase ABL1, phosphorylated (ABL1, Homo sapiens, UniProt P00519, M351T)
ABL1 E255K phosphorylated: Tyrosine-protein kinase ABL1, phosphorylated (ABL1, Homo sapiens, UniProt P00519, E255K)
ABL1 Q252H non-phosphorylated: Tyrosine-protein kinase ABL1, non-phosphorylated (ABL1, Homo sapiens, UniProt P00519, Q252H)

SMILES | target | test | setting | remaining binding
CNC(=O)[C@@H]1CC[C@@H](n2c(-c3ccc4cnccc4c3)nc3ccc(C(=O)NCc4cccc(C(N)=O)c4)cc32)C1 | ABL1 non-phosphorylated | binding, competition with immobilised ligand | 1 µM | 69%
CN(C)c1ncc(F)c(-c2cnn3ncccc23)n1 | ABL1 phosphorylated | binding | 1 µM | 82%
CC1=C(C#N)C(c2ccc3c(c2)c(NC(=O)c2ccccc2C)nn3C)C(C#N)=C(C)N1 | ABL1 F317I non-phosphorylated | binding, competition with immobilised ligand | 1 µM | 100%
O=C(c1ccc(Nc2ncc(Cl)c(-c3cc4ccccc4s3)n2)cc1)N1CCC(N2CCCC2)CC1 | Tyrosine-protein kinase ABL1, non-phosphorylated (ABL1, Homo sapiens, UniProt P00519, F317L) | binding, competition with immobilised ligand | 1 µM | 63%
CN(C)c1nccc(-c2cnc3ncccn23)n1 | Tyrosine-protein kinase ABL1 (ABL1, Homo sapiens, UniProt P00519, T315I) | binding | 1 µM | 52%
CC(=O)N1CCC(c2ccc(C(=O)NC(=N)N)cc2C(F)(F)F)CC1 | ABL1 T315I phosphorylated | cell-free assay, competition with immobilised ligand | 1 µM | 95%
COc1cnc(Nc2cccc(S(N)(=O)=O)c2)nc1N1CCN(c2ccccc2)C(=O)C1 | ABL1 non-phosphorylated | binding, competition with immobilised ligand | 1 µM | 77%
Cc1cnc(Nc2ccc(C(=O)N3CCC(N4CCCC4)CC3)cc2)nc1-c1cc2ccccc2s1 | ABL1 F317I phosphorylated | binding, competition with immobilised ligand | 1 µM | 57%
CS(=O)(=O)N1CCCC(NC(=O)[C@H](CCC2CCCCC2)NC(=O)c2ccc(CNC(=O)c3cnc4ccccn34)cc2)C1 (some centres unmarked) | ABL1 Y253F phosphorylated | cell-free assay, competition with immobilised ligand | 0.1 µM | 76%
O=C(c1ccc(Nc2nccc(-c3cc4ccccc4s3)n2)cc1)N1CCC(N2CCCC2)CC1 | ABL1 M351T phosphorylated | binding, competition with immobilised ligand | 1 µM | 17%
CCN1CCN(Cc2ccc(C(=O)Nc3ccc(C)c(Oc4ccc5c(c4)CC(=O)N5)c3)cc2C(F)(F)F)CC1 | ABL1 Y253F phosphorylated | binding, competition with immobilised ligand | 1 µM | 38%
O=C(NCC1CCOCC1)c1n[nH]cc1NC(=O)c1c(F)cccc1F | ABL1 F317I non-phosphorylated | binding, competition with immobilised ligand | 1 µM | 86%
CN(C)CC#Cc1ccc(OCCCc2sc(N3CCc4cccc(C(=O)Nc5nc6ccccc6s5)c4C3)nc2C(=O)O)c(F)c1 | ABL1 T315I phosphorylated | cell-free assay, competition with immobilised ligand | 1 µM | 92%
O=C(c1ccc(Nc2ncc(Cl)c(-c3ccc(Cl)s3)n2)cc1)N1CCC(N2CCCC2)CC1 | ABL1 E255K phosphorylated | binding, competition with immobilised ligand | 1 µM | 4.3%
c1cncc(-c2cccc(Nc3nccc(NC4CCCCC4)n3)c2)c1 | ABL1 Y253F phosphorylated | binding, competition with immobilised ligand | 10 µM | 12%
N[C@H]1CCN(c2nccc(-c3cnn4ncccc34)n2)C1 | ABL1 phosphorylated | binding | 1 µM | 88%
O=C(Nc1c[nH]nc1C(=O)NC1CCNCC1)c1cc(F)cc(F)c1 | ABL1 F317I phosphorylated | binding, competition with immobilised ligand | 1 µM | 85%
CC(C)(C)c1ccc(-c2nc(CBr)nn2-c2cccc(O)c2)cc1 | ABL1 phosphorylated | cell-free assay, competition with immobilised ligand | 10 µM | 85%

SMILES | target | test | setting | remaining binding
COc1ccnn2ncc(-c3ccnc(N(C)C)n3)c12 | Tyrosine-protein kinase ABL1 (ABL1, Homo sapiens, UniProt P00519, Q252H) | binding | 1 µM | 82%
C[C@@H](c1ccc(-n2cnc3c(N)ncnc32)cc1)N1CCc2nn(C)c(Cc3ccccc3)c2C1=O | ABL1 Y253F phosphorylated | binding, competition with immobilised ligand | 0.1 µM | 47%
CN1CCN(c2ccc(Nc3nccc(-c4ccccc4)n3)cc2C(F)(F)F)CC1 | Tyrosine-protein kinase ABL1 (ABL1, Homo sapiens, UniProt P00519, F317I) | binding | 10 µM | 100%
Cn1cc(Cl)c2c(Oc3c(F)cc(Nc4cc(Cl)nc(N)n4)cc3F)ccnc21 | ABL1 F317I non-phosphorylated | binding, competition with immobilised ligand | 0.1 µM | 93%
C[C@@H]1CCN(c2nccc(-c3cnn4ncccc34)n2)C1 | Tyrosine-protein kinase ABL1 (ABL1, Homo sapiens, UniProt P00519, H396P) | binding | 1 µM | 79%
N#Cc1ccccc1CSc1nnc2c(n1)[nH]c1ccccc12 | ABL1 E255K phosphorylated | binding, competition with immobilised ligand | 10 µM | 85%
O=C(NCc1ncc(C(F)(F)F)cc1Cl)c1ccc2c(c1)C1(CCS(=O)(=O)CC1)[C@@H](C1CC1)N2S(=O)(=O)c1ccc(F)cc1 | ABL1 M351T phosphorylated | cell-free assay, competition with immobilised ligand | 1 µM | 94%
Nc1ncc2c(n1)-c1c([nH]c3ccc(C#CC4CC4)cc13)CCCC2 | ABL1 Q252H non-phosphorylated | binding, competition with immobilised ligand | 1 µM | 93%
O=C(NCCCN1CCOCC1)c1ccc(Nc2ncc(Cl)c(-c3ccc(Cl)s3)n2)cc1 | ABL1 Q252H non-phosphorylated | binding, competition with immobilised ligand | 1 µM | 11%
c1cnn2ncc(-c3ccnc(N4CCC45COC5)n3)c2c1 | Tyrosine-protein kinase ABL1 (ABL1, Homo sapiens, UniProt P00519, F317L) | binding | 1 µM | 53%
O=C(NCCCN1CCOCC1)c1ccc(Nc2nccc(-c3cc4ccccc4s3)n2)cc1 | ABL1 phosphorylated | binding, competition with immobilised ligand | 1 µM | 37%
C=CC(=O)N1CCC(C(=O)NCC(=O)N2CCN(c3nc(-c4cnc(N)nc4C(F)F)nc(N4CCOCC4)n3)CC2)CC1 | ABL1 F317I non-phosphorylated | binding, competition with immobilised ligand | 1 µM | 100%
CN(C(=O)c1ccccc1)c1cc(N(C)c2ccc3c(c2)CCc2ccc(C(=O)NCCN4CCOCC4)cc2C3=O)ccc1F | ABL1 F317I non-phosphorylated | binding, competition with immobilised ligand | 1 µM | 79%
COc1cnc(Nc2cccc(S(N)(=O)=O)c2)nc1N1CCN(c2ccccc2)CC1 | ABL1 non-phosphorylated | binding, competition with immobilised ligand | 1 µM | 70%
F[C@@H]1CCN(c2nccc(-c3cnn4ncccc34)n2)C1 | Tyrosine-protein kinase ABL1 (ABL1, Homo sapiens, UniProt P00519, Y253F) | binding | 1 µM | 90%
COc1ncc2cc3ccccc3nc2c1C#N | ABL1 phosphorylated | cell-free assay, competition with immobilised ligand | 5 µM | 93%
CC(=O)N1CCC(c2ccc(C(=O)NC3=NCCN3)cc2C(F)(F)F)CC1 | Tyrosine-protein kinase ABL1, phosphorylated (ABL1, Homo sapiens, UniProt P00519, F317L) | cell-free assay, competition with immobilised ligand | 1 µM | 95%
